Test results: ChEMBL document CHEMBL1926668, “Triazine-based vanilloid 1 receptor open channel blockers: design, synthesis, evaluation, and SAR analysis” (J Med Chem, 2011)
Activity calls are given as the source filed them. The calls are words filed in the database; no cut-off is given here.

Columns and labels:
[1] = biological target: Transient receptor potential cation channel subfamily V member 1 (Rattus norvegicus, UniProt O35433); assay: Antagonist activity at rat TRPV1 expressed in Xenopus laevis oocytes assessed as blockage of capsaicin-induced current at holding potential -60 mV by two-microelectrode voltage -clamp amplifier; type: functional, cell-based, Oocyte
[2] = biological target: Transient receptor potential cation channel subfamily V member 1 (Rattus norvegicus) (UniProt O35433); assay: Agonist activity at rat TRPV1 expressed in Xenopus laevis oocytes assessed as stimulation of capsaicin-induced current at holding potential -60 mV at 10 uM by two-microelectrode voltage -clamp amplifier; type: functional, cell-based; settings: Oocyte
In short: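 Rat TRPV1-expressing Xenopus oocytes under two-electrode voltage clamp at -60 mV in Mg2+ Ringer's buffer, 20 C. Compound at 10 μM applied without capsaicin, and the inward current it activated was recorded.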

[3] = Antagonist activity at TRPM8; type: functional
[4] = biological target: Transient receptor potential cation channel subfamily V member 1 (Rattus norvegicus) (UniProt O35433); assay: Competitive inhibition of rat TRPV1 expressed in Xenopus laevis oocytes; type: cell-based; settings: Oocyte
[5] = Antagonist activity at TRPM8 at 10 uM; type: functional; set-up: scale not given: the % may be the effect or the level left
[6] = Antagonist activity at NMDAR at 10 uM; type: functional; set-up: scale not given: the % may be the effect or the level left
[7] = biological target: Transient receptor potential cation channel subfamily V member 1 (Rattus norvegicus) (UniProt O35433); assay: Antagonist activity at rat TRPV1 expressed in Xenopus laevis oocytes assessed as blockage of capsaicin-induced current at negative membrane potentials and 10 uM by two-microelectrode voltage -clamp amplifier; settings: Oocyte
[8] = Antagonist activity at NMDAR; type: functional
[9] = Selectivity ratio of IC50 for NMDAR to IC50 for rat TRVP1
[10] = biological target: Transient receptor potential cation channel subfamily V member 1 (Rattus norvegicus) (UniProt O35433); assay: Antagonist activity at rat TRPV1 expressed in Xenopus laevis oocytes assessed as blockage of capsaicin-induced current at depolarizing membrane potential and 10 uM by two-microelectrode voltage -clamp amplifier; type: functional, cell-based; settings: Oocyte
In short: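 Voltage-dependence protocol in rat TRPV1 oocytes, Mg2+ Ringer's, 20 C. Currents were evoked by 10 μM capsaicin with a linear ramp from -60 to +60 mV over 5 s (25 mV/s), with or without 10 μM compound. Leak current measured without agonist was subtracted. Fractional block was plotted against voltage and fitted to the Woodhull model.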

[11] = Antagonist activity at TRPM8 at 1 uM; type: functional; set-up: scale not given: the % may be the effect or the level left
[12] = Selectivity ratio of IC50 for TRPM8 to IC50 for rat TRVP1
[13] = Antagonist activity at NMDAR at 1 uM; type: functional; set-up: scale not given: the % may be the effect or the level left
[14] = biological target: Transient receptor potential cation channel subfamily V member 1 (Rattus norvegicus) (UniProt O35433); assay: Antagonist activity at rat TRPV1 expressed in Xenopus laevis oocytes assessed as blockage of capsaicin-induced current at holding potential -60 mV at 10 uM by two-microelectrode voltage -clamp amplifier; type: functional, cell-based; set-up: scale not given: the % may be the effect or the level left; settings: Oocyte

Chain of Transient receptor potential cation channel subfamily V member 1 (O35433 whole entry): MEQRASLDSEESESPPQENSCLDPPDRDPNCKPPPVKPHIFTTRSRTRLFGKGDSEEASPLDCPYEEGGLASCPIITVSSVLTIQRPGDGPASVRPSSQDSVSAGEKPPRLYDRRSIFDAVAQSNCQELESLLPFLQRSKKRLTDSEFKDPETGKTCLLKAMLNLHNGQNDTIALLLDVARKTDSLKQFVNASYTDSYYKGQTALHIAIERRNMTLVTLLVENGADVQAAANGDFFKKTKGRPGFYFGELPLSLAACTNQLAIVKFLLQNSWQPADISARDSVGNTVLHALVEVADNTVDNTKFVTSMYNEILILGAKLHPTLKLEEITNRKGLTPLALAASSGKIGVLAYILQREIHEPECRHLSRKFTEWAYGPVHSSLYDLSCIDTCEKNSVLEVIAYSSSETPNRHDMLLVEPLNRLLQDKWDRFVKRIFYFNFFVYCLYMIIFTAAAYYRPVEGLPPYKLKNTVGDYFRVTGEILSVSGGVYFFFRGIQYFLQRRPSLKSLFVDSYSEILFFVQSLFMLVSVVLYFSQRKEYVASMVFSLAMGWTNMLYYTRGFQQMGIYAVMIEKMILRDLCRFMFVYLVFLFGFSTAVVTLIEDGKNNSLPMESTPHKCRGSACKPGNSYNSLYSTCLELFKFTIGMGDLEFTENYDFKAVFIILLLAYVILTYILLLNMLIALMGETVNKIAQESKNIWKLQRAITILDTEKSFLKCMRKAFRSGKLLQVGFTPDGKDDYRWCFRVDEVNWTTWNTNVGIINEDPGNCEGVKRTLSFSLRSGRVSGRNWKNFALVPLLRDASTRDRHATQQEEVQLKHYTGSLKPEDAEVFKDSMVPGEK
Chain of Transient receptor potential cation channel subfamily V member 1 (Rattus norvegicus) (O35433 whole entry): as above

Row | Structure (SMILES) | IC50 [1] [µM] | other results
1 | CN1CCN(Nc2nc(NCCc3ccc(Cl)cc3)nc(NCCc3ccc(Cl)cc3)n2)CC1 | 6.4 | 
2 | CN(C)CCOCCNc1nc(NCCc2ccc(F)cc2)nc(NCCc2ccc(F)cc2)n1 | 7.05 | 
3 | CN(C)CCCNc1nc(NCCc2ccc(Cl)cc2)nc(NCCc2ccc(Cl)cc2)n1 | 0.5 | Activity [2]: Active
4 | NCCN1CCN(c2nc(NCCc3ccc(Cl)cc3)nc(NCCc3ccc(Cl)cc3)n2)CC1 | 0.96 | 
5 | CN(C)CCCNc1nc(NCCc2ccc(F)cc2)nc(NCCc2ccc(F)cc2)n1 | 0.05 | Activity [2]: inactive; IC50 [3]: 7.5 µM; inhibition [4]: inactive; Activity [5]: 55%; Activity [6]: 51%; Activity [7]: Active; IC50 [8]: 9.2 µM; Ratio IC50 [9]: 150; Activity [10]: inactive; Activity [11]: 37%; Ratio IC50 [12]: 150; Activity [13]: 25%
6 | CN(C)CCCNc1nc(NCCc2ccc(Cl)cc2Cl)nc(NCCc2ccc(Cl)cc2Cl)n1 | 1.21 | 
7 | CN(C)CCCNc1nc(N2CCc3c([nH]c4ccccc34)C2)nc(N2CCc3c([nH]c4ccccc34)C2)n1 | 7 | 
8 | NC(=O)CN(CCc1ccc(Cl)cc1Cl)C(=O)CN(CCc1ccc(Cl)cc1Cl)C(=O)CNCCCO |  | Activity [14]: 32%
9 | N=C(N)NCCCCN(CC(N)=O)C(=O)CC1C(=O)N(CCc2ccc(Cl)cc2Cl)CC(=O)N1CCc1ccc(Cl)cc1Cl (configuration not stated) |  | Activity [14]: 30%
10 | CN1CCCC1CCNCC(=O)N(CCc1ccc(Cl)cc1Cl)CC(=O)N(CCc1ccc(Cl)cc1Cl)CC(N)=O (configuration not stated) |  | Activity [14]: 99%
11 | CN(C)CCCNc1nc(NCc2ccc(Cl)cc2Cl)nc(NCc2ccc(Cl)cc2Cl)n1 | 0.84 | 
12 | CCCCNc1nc(NCc2ccc(C(=O)O)cc2)nc(NCc2ccc(C(=O)O)cc2)n1 | 229 | 
13 | CN(C)CCCNCC(=O)N(CCc1ccc(Cl)cc1Cl)CC(=O)N(CCc1ccc(Cl)cc1Cl)CC(N)=O |  | Activity [14]: 55%
14 | COC(=O)c1ccc(CNc2nc(NCCCN(C)C)nc(NCc3ccc(C(=O)OC)cc3)n2)cc1 | 69.1 | 
15 | CN(C)CCN1CCN(c2nc(NCCc3ccc(F)cc3)nc(NCCc3ccc(F)cc3)n2)CC1 | 18.6 | Activity [2]: Active
16 | N=C(N)NCCCCN(CC(N)=O)C(=O)CC1C(=O)N(CCc2ccc(Cl)cc2)CC(=O)N1CCc1ccc(Cl)cc1 (configuration not stated) |  | Activity [14]: 55%
17 | CN(C)CCCNc1nc(NCc2ccc(Cl)cc2)nc(NCc2ccc(Cl)cc2)n1 | 2.62 | 
18 | CN(C)CCCNc1nc(NCc2ccc(C(=O)O)cc2)nc(NCc2ccc(C(=O)O)cc2)n1 | 178 | 
19 | CN(C)CCCNc1nc(NCCc2ccccc2)nc(NCCc2ccccc2)n1 | 0.67 | 
20 | CN1CCC(N2CCN(c3nc(NCCc4ccc(F)cc4)nc(NCCc4ccc(F)cc4)n3)CC2)CC1 | 70.9 | 
21 | CN(C)CCCNc1nc(NCCc2cccc(F)c2)nc(NCCc2cccc(F)c2)n1 | 0.3 | 
22 | CN(C)CCCCCNc1nc(NCCc2ccc(F)cc2)nc(NCCc2ccc(F)cc2)n1 | 0.1 | 

Row | Structure (SMILES) | IC50 [1] [µM] | other results
23 | CN1CCCC1CCN1CC(=O)N(CCc2ccccc2)C(CC(=O)N(CCc2ccc(Cl)cc2Cl)CC(N)=O)C1=O (configuration not stated) |  | Activity [14]: 28%
24 | NC(N)=NCCCCNc1nc(NCCc2ccc(F)cc2)nc(NCCc2ccc(F)cc2)n1 | 0.55 | 
25 | CN(C)CCCNc1nc(NCc2ccc3c(c2)OCO3)nc(NCc2ccc3c(c2)OCO3)n1 | 4.98 | 
26 | CN(C)CCCOc1nc(NCCc2ccc(F)cc2)nc(NCCc2ccc(F)cc2)n1 | 6.14 | 
27 | CN(C)CCCNc1nc(NCc2ccc(F)cc2F)nc(NCc2ccc(F)cc2F)n1 | 3.3 | 
28 | CN(C)CCCNc1nc(NCc2ccc(C(F)(F)F)cc2)nc(NCc2ccc(C(F)(F)F)cc2)n1 | 0.66 | 
29 | CCN(CC)CCCN1CC(=O)N(CCc2ccc(Cl)cc2Cl)C(CC(=O)N(CCc2ccc(Cl)cc2Cl)CC(N)=O)C1=O (configuration not stated) |  | Activity [14]: 3%
30 | CN1CCCC1CCNc1nc(NCCc2ccc(Cl)cc2)nc(NCCc2ccc(Cl)cc2)n1 (configuration not stated) | 1.2 | 
31 | CCCCNCC(=O)N(CCc1ccc(Cl)cc1Cl)CC(=O)N(CCc1ccc(Cl)cc1Cl)CC(N)=O |  | Activity [14]: 34%
32 | CN(C)CCCNc1nc(NCCc2c[nH]c3ccccc23)nc(NCCc2c[nH]c3ccccc23)n1 | 2.33 | 
33 | CN(C)CCCNc1nc(NCCc2ccccc2F)nc(NCCc2ccccc2F)n1 | 0.45 | 
34 | CN(C)CCCNc1nc(NCCC2=CCCCC2)nc(NCCC2=CCCCC2)n1 | 218 | 
35 | CN(C)CCCNc1nc(N2CCN(C(c3ccc(F)cc3)c3ccc(F)cc3)CC2)nc(N2CCN(C(c3ccc(F)cc3)c3ccc(F)cc3)CC2)n1 | 56.4 | 
36 | CN1CCCC1CCN(CC(N)=O)C(=O)CC1C(=O)N(CCc2ccc(Cl)cc2Cl)CC(=O)N1CCc1ccc(Cl)cc1Cl (configuration not stated) |  | Activity [14]: 40%
37 | CN1CCCC1CCN1CC(=O)N(CCc2ccc(Cl)cc2Cl)C(CC(=O)N(CCc2ccc(Cl)cc2Cl)CC(N)=O)C1=O (configuration not stated) |  | Activity [14]: 3%
38 | COc1ccc(CCNc2nc(NCCCN(C)C)nc(NCCc3ccc(OC)cc3)n2)cc1 | 0.97 | 
39 | CN(C)CCCNc1nc(NCCc2ccc([N+](=O)[O-])cc2)nc(NCCc2ccc([N+](=O)[O-])cc2)n1 | 1.63 | 
40 | CN(C)CCNc1nc(NCCc2ccc(Cl)cc2)nc(NCCc2ccc(Cl)cc2)n1 | 6.7 | 
41 | CN(C)CCCNCC(=O)N(CCc1ccc(Cl)cc1)CC(=O)N(CCc1ccc(Cl)cc1)CC(N)=O |  | Activity [14]: 45%
42 | CCN(CC)CCCNCC(=O)N(CCc1ccc(Cl)cc1Cl)CC(=O)N(CCc1ccc(Cl)cc1Cl)CC(N)=O |  | Activity [14]: 99%
43 | CN(C)CCCNc1nc(NCc2ccc(F)cc2)nc(NCc2ccc(F)cc2)n1 | 3.06 | 
